One assay has as its system K562. Put plainly: Cytotoxicity against human K562 cells after 96 hrs by trypan blue exclusion assay. In kind it is functional, cell-based. The conditions noted are these: K562, 96 h. In outline: (§1)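 Cells grown in DMEM or RPMI with 10% FBS and penicillin-streptomycin. Seeded at 1.0 × 10^5 cells/mL/well in 6-well dishes; compounds were added 24 h later at various concentrations. Viable cells were counted by trypan blue exclusion from duplicate wells after 96 h of treatment, giving a dose-response endpoint.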

For the next assay, the system named is DU-145. Put plainly: Cytotoxicity against androgen receptor-deficient human DU145 cells after 96 hrs by trypan blue exclusion assay. The format is functional, cell-based. Particulars: DU-145, 96 h. The essentials: as §1
The nature of assay [1]: Cytotoxicity against human MESSA/DX5 cells after 96 hrs by trypan blue exclusion assay. The format is functional, cell-based. The conditions noted are these: MES-SA/Dx5, 96 h. In outline:
as §1

In assay [2] the test system is HeLa. Put plainly: Inhibition of cytoplasmic microtubule polymerization in human HeLa cells at 0.005 uM after 18 hrs by FITC-conjugated DAPI staining based fluorescence microscopy. The format is cell-based. The essentials:
(§2)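 HeLa grown on glass coverslips and exposed for 18 h to test agent (0.25 or 0.5 μM), paclitaxel or vincristine (0.005 μM), or DMSO. Cells were fixed in 4% paraformaldehyde, blocked, permeabilised, and stained with FITC anti-α-tubulin (1:400) and then DAPI (0.5 ug/mL). Mitotic spindles or interphase cytoplasmic microtubules were scored by fluorescence microscopy at 100x.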

Assay [3] can be described thus: Drug resistant, ratio of IC50 for human MESSA/DX5 cells to IC50 for human MESSA cells. In kind it is functional, MES-SA. The essentials: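 MES-SA uterine sarcoma cells and the P-glycoprotein-expressing multidrug-resistant MES-SA/DX5 sub-line were grown in DMEM or RPMI with 10% FBS. Cells were plated in 6-well dishes at 1.0 × 10^5 cells/mL/well, dosed at various concentrations 24 h later, and exposed for 96 h. Viable cells were counted by trypan blue exclusion from duplicate wells. The resistant/parental IC50 ratio was taken.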

Assay [4] is described as follows: Cytotoxicity against human MES-SA cells after 96 hrs by trypan blue exclusion assay. The format is functional, cell-based. In outline: as §1
For assay [5], the system named is HeLa. Nature of the assay: Induction of mitotic arrest in human HeLa cells assessed as unbound chromosome outside metaphase plate at 0.005 uM after 18 hrs by FITC-conjugated DAPI staining based fluorescence microscopy. In kind it is functional, cell-based. In outline: as §2

Activity calls are given as the source filed them. The rule behind the calls is not given here.

With `COc1ccc(N/C=C\C(=O)c2cc(OC)c(OC)c(OC)c2)cc1`, the half-maximal inhibitory concentration (IC50) with K562 and in the assay with DU-145 was 500 nM in each case.

In the case of `COc1ccc(N/C=C\C(=O)c2cc(OC)c(OC)c(OC)c2)cc1Cl`, the IC50 (commonly the concentration needed to halve the response being measured) in the assay on K562 came to 250 nM; in the assay with DU-145, 200 nM.

For `COc1cc(C(=O)/C=C\Nc2ccccc2O)c(Br)c(OC)c1OC`, the results for the IC50 with K562 and in the assay on DU-145 were 200 nM and 250 nM, respectively.

Take `COc1cc(C(=O)/C=C\Nc2ccc(Cl)cc2)cc(OC)c1OC`: the IC50 turned out to be 250 nM in the assay on K562 and 500 nM with DU-145.

On to `COc1cc(OC)c(C(=O)/C=C\Nc2ccccc2O)c(OC)c1`, for which the IC50 was 75000 nM in the assay with K562 and 25000 nM in the assay on DU-145.

As for `COc1cc(C(=O)/C=C\Nc2cccc(O)c2)cc(OC)c1OC`, the half-inhibitory concentration (IC50) turned out to be 500 nM in the assay with K562 and 750 nM in the assay with DU-145.

Turning to `COc1ccc(N/C=C\C(=O)c2cc(OC)c(OC)c(OC)c2Cl)cc1O`, the half-maximal inhibitory concentration (IC50) with K562 turned out to be 250 nM; with DU-145, 200 nM.

In the case of `COc1cc(C(=O)/C=C\Nc2ccc3[nH]c(C)cc3c2)cc(OC)c1OC`, the IC50 came to 750 nM in the assay on K562 and 600 nM in the assay on DU-145.

Consider `COc1cc(C(=O)/C=C\Nc2ccc3cc[nH]c3c2)cc(OC)c1OC`, for which the IC50 worked out at 200 nM in the assay on K562 and 100 nM in the assay with DU-145.

Take `COc1cc(C(=O)/C=C\Nc2ccc3[nH]ccc3c2)cc(OC)c1OC`: the half-inhibitory concentration (IC50) in the assay with K562 is 500 nM; with DU-145 it was 200 nM.

For the molecule `COc1ccc(N/C=C\C(=O)c2cc(OC)c(OC)c(OC)c2[N+](=O)[O-])cc1`, the IC50 with K562 and in the assay with DU-145 was 600 nM throughout.

Regarding `COc1ccc(C(=O)/C=C\Nc2cc(OC)c(OC)c(OC)c2)cc1`, the IC50 in the assay with K562 came out at 75000 nM; in the assay on DU-145 it was 50000 nM.

For `COc1cc(C(=O)/C=C\Nc2ccccc2O)cc(OC)c1OC`, the IC50 in the assay on K562 stood at 500 nM; in the assay on DU-145, 250 nM.

Turning to `COc1ccc(N/C=C\C(=O)c2c(OC)cc(OC)cc2OC)cc1`, the half-maximal inhibitory concentration (IC50) with K562 and in the assay with DU-145 was 75000 nM each time.

For `COc1ccc(N/C=C\C(=O)c2cc(OC)c(OC)c(OC)c2)cc1O`, the 50% inhibitory concentration (IC50) in the assay on K562 and with DU-145 was 100 nM throughout.

Consider `COc1cc(N/C=C\C(=O)c2cc(OC)c(OC)c(OC)c2)cc(OC)c1OC`, for which the IC50 in the assay on K562 stood at 25000 nM; with DU-145 it was 40000 nM.

Turning to `COc1cc(C(=O)/C=C\Nc2ccc(OC(F)(F)F)cc2)cc(OC)c1OC`, the half-inhibitory concentration (IC50) in the assay with K562 came to 20000 nM; with DU-145 it was 3000 nM.

With `COc1cc(OC)c(N/C=C\C(=O)c2cc(OC)c(OC)c(OC)c2)c(OC)c1`, the values for the concentration for half-maximal inhibition (IC50) with K562 and in the assay on DU-145 were 50000 nM and 75000 nM, respectively.

With `COc1ccc(N/C=C\C(=O)c2cc(OC)c(OC)c(OC)c2Br)cc1`, the IC50 with K562 was 250 nM; in the assay on DU-145, 200 nM.

As to `COc1cc(C(=O)/C=C\Nc2ccc3[nH]ccc3c2)c(Br)c(OC)c1OC`, the IC50 turned out to be 200 nM in the assay on K562 and 150 nM in the assay on DU-145.

For `COc1cc(C(=O)/C=C\Nc2ccc(C(F)(F)F)cc2)cc(OC)c1OC`, the IC50 in the assay on K562 and in the assay with DU-145 was 500 nM each time.

For the molecule `COc1cc(OC)c(C(=O)/C=C\Nc2ccc(Cl)cc2)c(OC)c1`, the concentration for half-maximal inhibition (IC50) with K562 and with DU-145 was 25000 nM throughout.

Turning to `CC(=O)O[C@H]1C(=O)[C@@]2(C)[C@H]([C@H](OC(=O)c3ccccc3)[C@]3(O)C[C@H](OC(=O)[C@H](O)[C@@H](NC(=O)c4ccccc4)c4ccccc4)C(C)=C1C3(C)C)[C@]1(OC(C)=O)CO[C@@H]1C[C@@H]2O` [PACLITAXEL], the values for the IC50 in assay [1] and in assay [4] were 750 nM and 4 nM, respectively. Besides, the inhibition entry in the assay with HeLa [2] is “inactive”. In assay [3], the “Ratio IC50” value is listed as >100. Also, the outcome in the assay on HeLa [5] was Active.

`COc1cc(C(=O)/C=C\Nc2cc(O)ccc2Cl)cc(OC)c1OC`: the IC50 in the assay on K562 was 2500 nM; in the assay on DU-145 it was 750 nM.

With `COc1cc(C(=O)/C=C\Nc2cnc3ccccc3c2)cc(OC)c1OC`, the half-maximal inhibitory concentration (IC50) with K562 was found to be 750 nM; in the assay with DU-145, 500 nM.

Turning to `COc1cc(C(=O)/C=C\Nc2cccc3[nH]ncc23)cc(OC)c1OC`, the IC50 in the assay on K562 was 2500 nM; with DU-145 it was 750 nM.

For `COc1ccccc1N/C=C\C(=O)c1cc(OC)c(OC)c(OC)c1`, the IC50 in the assay on K562 and in the assay on DU-145 was 2500 nM each time.

Take `COc1ccc(N/C=C\C(=O)c2ccc(OC)cc2)cc1`: the results for the concentration for half-maximal inhibition (IC50) with K562 and in the assay with DU-145 were 100000 nM and 75000 nM, respectively.

As to `COc1ccc(N/C=C\C(=O)c2c(OC)cc(OC)cc2OC)c(OC)c1`, the half-maximal inhibitory concentration (IC50) in the assay with K562 and in the assay on DU-145 was 75000 nM each time.

Turning to `COc1cc(OC)c(N/C=C\C(=O)c2c(OC)cc(OC)cc2OC)c(OC)c1`, the results for the IC50 in the assay on K562 and in the assay on DU-145 were 50000 nM and 75000 nM, respectively.

Take `COc1cc(C(=O)/C=C\Nc2cccc3cc[nH]c23)cc(OC)c1OC`: the IC50 in the assay on K562 and with DU-145 was 2500 nM in each case.

In the case of `COc1cc(OC)c(C(=O)/C=C\Nc2cc(OC)c(OC)c(OC)c2)c(OC)c1`, the figures for the IC50 in the assay with K562 and in the assay with DU-145 were 75000 nM and 35000 nM, respectively.

`COc1ccc(N/C=C\C(=O)c2cc(OC)c(OC)c(OC)c2)cc1F`: the IC50 with K562 and in the assay on DU-145 was 250 nM each time.

Take `COc1ccc(N/C=C\C(=O)c2cc(OC)c(OC)c(OC)c2)cc1N`: the half-inhibitory concentration (IC50) stood at 250 nM in the assay with K562 and 100 nM with DU-145.

These data come from ChEMBL document CHEMBL2086284, “(Z)-1-aryl-3-arylamino-2-propen-1-ones, highly active stimulators of tubulin polymerization: synthesis, structure-activity relationship (SAR), tubulin polymerization, and cell growth inhibition studies” (J Med Chem, 2012).
